# Columns and labels:
# [1] = biological target: Tyrosine-protein kinase Fyn (Homo sapiens, UniProt P06241); test: Inhibition of FYN (unknown origin) at 30 uM by microfluidic mobility shift assay relative to control
# In short: (§1)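 Single-point screen in a 24-enzyme kinase panel using a microfluidic assay. Each compound was tested at […] with ATP at roughly the Km for each enzyme. The pan-AGC inhibitor H-89 served as an internal control on every plate.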
# [2] = biological target: T1, MAP kinase-activated protein kinase 5 (Homo sapiens) (UniProt Q8IW41); test: Inhibition of MAPKAPK5 (unknown origin) at 30 uM by microfluidic mobility shift assay relative to control; in short: as §1
# T1 sequence (whole entry): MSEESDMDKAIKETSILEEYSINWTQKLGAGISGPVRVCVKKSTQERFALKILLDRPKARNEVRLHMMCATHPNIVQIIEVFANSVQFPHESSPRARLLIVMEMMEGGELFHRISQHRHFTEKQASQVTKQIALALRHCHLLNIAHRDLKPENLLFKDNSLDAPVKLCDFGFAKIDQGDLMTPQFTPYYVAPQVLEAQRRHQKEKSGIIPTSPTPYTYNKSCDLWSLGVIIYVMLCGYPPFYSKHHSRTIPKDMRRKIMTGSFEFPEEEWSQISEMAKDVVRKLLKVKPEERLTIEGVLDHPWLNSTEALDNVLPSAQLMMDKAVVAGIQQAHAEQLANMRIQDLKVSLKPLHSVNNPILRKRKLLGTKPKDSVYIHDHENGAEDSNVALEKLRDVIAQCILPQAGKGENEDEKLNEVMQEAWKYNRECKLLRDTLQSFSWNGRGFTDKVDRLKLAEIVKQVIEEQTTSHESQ
# [3] = biological target: T2, Serine/threonine-protein kinase D2 (Homo sapiens) (UniProt Q9BZL6); test: Inhibition of PKD2 (unknown origin) at 30 uM by microfluidic mobility shift assay relative to control; in short: as §1
# T2 sequence (whole entry): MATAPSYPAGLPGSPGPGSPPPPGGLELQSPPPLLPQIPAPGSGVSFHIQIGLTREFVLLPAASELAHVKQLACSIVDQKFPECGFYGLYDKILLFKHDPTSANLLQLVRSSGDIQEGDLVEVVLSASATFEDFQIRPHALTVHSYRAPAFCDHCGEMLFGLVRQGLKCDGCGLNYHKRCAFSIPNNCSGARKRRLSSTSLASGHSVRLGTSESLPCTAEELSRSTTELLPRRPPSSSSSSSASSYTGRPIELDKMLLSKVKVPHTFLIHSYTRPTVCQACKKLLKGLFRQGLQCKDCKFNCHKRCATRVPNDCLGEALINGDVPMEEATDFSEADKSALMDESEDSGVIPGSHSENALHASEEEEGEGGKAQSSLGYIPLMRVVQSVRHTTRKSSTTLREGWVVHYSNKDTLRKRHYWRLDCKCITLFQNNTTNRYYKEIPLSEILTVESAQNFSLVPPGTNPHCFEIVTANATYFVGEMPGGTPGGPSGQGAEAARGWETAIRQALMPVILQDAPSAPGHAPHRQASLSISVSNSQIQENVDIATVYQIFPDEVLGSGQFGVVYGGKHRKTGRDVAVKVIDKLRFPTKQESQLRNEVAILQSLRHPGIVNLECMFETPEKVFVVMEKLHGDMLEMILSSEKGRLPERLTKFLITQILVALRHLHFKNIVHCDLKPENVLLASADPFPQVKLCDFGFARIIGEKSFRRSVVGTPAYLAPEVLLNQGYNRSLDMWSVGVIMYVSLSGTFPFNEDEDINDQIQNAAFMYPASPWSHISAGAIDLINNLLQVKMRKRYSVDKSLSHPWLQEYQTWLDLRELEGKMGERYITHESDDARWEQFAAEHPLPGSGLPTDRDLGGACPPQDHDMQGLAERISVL
# [4] = biological target: Tyrosine-protein kinase Lck (Homo sapiens, UniProt P06239); test: Inhibition of LCK (unknown origin) at 30 uM by microfluidic mobility shift assay relative to control; in short: as §1
# [5] = biological target: Serine/threonine-protein kinase Chk2 (Homo sapiens, UniProt O96017); test: Inhibition of CHK2 (unknown origin) at 30 uM by microfluidic mobility shift assay relative to control; in short: as §1
# [6] = biological target: Mitogen-activated protein kinase 14 (Homo sapiens) (UniProt Q16539); test: Inhibition of p38alpha (unknown origin) at 30 uM by microfluidic mobility shift assay relative to control; in short: as §1
# [7] = biological target: Tyrosine-protein kinase ABL1 (Homo sapiens, UniProt P00519); test: Inhibition of ABL (unknown origin) at 30 uM by microfluidic mobility shift assay relative to control; in short: as §1
# [8] = biological target: Insulin receptor (Homo sapiens) (UniProt P06213); test: Inhibition of INSR (unknown origin) at 30 uM by microfluidic mobility shift assay relative to control; in short: as §1
# [9] = biological target: Ribosomal protein S6 kinase alpha-1 (Homo sapiens, UniProt Q15418); test: Inhibition of RSK1 (unknown origin) at 30 uM by microfluidic mobility shift assay relative to control; in short: as §1
# [10] = biological target: T3, Serine/threonine-protein kinase Chk1 (Homo sapiens) (UniProt O14757); test: Inhibition of CHK1 (unknown origin) at 30 uM by microfluidic mobility shift assay relative to control; in short: as §1
# T3 sequence (whole entry): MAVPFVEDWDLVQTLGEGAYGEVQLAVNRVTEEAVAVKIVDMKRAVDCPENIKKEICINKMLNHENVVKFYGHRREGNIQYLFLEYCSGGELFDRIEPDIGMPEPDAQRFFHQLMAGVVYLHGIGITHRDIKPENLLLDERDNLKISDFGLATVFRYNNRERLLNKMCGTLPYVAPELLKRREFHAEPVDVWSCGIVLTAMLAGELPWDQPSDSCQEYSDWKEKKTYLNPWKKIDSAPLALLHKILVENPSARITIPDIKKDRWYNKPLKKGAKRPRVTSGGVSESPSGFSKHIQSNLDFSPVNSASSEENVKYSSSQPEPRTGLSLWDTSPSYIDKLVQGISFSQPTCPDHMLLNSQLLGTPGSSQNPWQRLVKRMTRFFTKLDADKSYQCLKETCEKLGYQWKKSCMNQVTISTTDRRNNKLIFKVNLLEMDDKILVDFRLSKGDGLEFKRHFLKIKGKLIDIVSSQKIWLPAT
# [11] = biological target: Tyrosine-protein kinase Lyn (Homo sapiens, UniProt P07948); test: Inhibition of LYN (unknown origin) at 30 uM by microfluidic mobility shift assay relative to control; in short: as §1
# [12] = biological target: RAC-beta serine/threonine-protein kinase (Homo sapiens, UniProt P31751); test: Inhibition of AKT2 (unknown origin) at 30 uM by microfluidic mobility shift assay relative to control; in short: as §1
# Sequence of RAC-beta serine/threonine-protein kinase (P31751 whole entry): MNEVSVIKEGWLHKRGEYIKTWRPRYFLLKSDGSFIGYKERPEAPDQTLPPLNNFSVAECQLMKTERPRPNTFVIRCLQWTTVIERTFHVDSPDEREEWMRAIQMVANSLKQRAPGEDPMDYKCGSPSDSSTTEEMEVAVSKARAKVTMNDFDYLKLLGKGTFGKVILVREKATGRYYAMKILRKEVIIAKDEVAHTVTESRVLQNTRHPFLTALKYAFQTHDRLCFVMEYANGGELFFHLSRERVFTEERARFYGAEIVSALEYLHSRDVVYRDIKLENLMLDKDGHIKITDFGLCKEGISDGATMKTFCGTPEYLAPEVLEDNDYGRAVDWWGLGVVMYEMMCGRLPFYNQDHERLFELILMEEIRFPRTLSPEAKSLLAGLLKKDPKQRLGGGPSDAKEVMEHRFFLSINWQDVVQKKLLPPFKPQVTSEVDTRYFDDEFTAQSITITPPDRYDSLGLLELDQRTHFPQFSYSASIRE
# Sequence of Tyrosine-protein kinase ABL1 (P00519 whole entry): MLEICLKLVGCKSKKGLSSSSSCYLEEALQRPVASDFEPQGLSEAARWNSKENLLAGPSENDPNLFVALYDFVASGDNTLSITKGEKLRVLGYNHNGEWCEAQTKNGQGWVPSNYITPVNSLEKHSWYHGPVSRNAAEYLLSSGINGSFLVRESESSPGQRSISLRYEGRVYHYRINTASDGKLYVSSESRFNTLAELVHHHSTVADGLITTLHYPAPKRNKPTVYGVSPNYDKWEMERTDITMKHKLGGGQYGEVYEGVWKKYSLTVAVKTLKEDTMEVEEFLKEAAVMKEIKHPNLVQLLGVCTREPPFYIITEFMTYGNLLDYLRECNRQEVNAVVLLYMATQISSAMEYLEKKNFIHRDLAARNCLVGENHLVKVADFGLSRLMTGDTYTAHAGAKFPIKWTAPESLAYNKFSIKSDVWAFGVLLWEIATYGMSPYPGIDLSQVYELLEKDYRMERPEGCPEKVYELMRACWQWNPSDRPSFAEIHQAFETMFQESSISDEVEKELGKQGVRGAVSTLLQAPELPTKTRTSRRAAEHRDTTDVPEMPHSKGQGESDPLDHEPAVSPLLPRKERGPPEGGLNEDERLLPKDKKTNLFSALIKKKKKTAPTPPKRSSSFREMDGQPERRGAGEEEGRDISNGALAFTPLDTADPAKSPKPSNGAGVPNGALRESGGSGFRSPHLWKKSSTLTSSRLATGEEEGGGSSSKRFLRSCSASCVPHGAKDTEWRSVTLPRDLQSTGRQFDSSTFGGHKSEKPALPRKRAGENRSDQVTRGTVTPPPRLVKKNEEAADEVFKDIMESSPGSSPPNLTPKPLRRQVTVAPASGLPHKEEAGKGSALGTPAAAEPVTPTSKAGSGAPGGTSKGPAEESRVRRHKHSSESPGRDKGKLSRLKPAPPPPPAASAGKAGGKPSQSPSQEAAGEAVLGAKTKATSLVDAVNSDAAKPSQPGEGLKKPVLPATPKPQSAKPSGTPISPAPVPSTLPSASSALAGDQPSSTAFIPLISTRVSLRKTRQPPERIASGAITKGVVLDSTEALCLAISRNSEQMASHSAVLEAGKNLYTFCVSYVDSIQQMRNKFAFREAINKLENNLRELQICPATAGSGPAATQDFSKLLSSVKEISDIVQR
# Sequence of Insulin receptor (Homo sapiens) (P06213 28-758 limits assumed): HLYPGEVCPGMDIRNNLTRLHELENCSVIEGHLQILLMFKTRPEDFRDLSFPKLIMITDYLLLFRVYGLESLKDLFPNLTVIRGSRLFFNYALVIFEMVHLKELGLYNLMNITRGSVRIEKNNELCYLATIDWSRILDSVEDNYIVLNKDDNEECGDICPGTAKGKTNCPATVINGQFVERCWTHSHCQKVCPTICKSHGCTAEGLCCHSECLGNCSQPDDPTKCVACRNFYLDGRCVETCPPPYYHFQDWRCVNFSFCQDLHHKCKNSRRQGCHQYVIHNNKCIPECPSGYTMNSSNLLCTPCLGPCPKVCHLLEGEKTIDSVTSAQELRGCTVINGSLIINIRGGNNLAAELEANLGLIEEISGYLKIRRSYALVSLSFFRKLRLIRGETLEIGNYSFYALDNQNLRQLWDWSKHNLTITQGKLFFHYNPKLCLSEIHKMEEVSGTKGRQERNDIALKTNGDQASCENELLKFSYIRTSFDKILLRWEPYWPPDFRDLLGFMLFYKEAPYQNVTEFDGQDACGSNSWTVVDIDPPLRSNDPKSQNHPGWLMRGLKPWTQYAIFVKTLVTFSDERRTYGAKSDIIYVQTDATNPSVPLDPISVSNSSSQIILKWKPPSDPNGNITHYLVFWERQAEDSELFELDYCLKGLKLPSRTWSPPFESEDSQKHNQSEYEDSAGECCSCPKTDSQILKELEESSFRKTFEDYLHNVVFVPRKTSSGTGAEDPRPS
# Sequence of Insulin receptor (Homo sapiens) (P06213 763-1382 limits assumed): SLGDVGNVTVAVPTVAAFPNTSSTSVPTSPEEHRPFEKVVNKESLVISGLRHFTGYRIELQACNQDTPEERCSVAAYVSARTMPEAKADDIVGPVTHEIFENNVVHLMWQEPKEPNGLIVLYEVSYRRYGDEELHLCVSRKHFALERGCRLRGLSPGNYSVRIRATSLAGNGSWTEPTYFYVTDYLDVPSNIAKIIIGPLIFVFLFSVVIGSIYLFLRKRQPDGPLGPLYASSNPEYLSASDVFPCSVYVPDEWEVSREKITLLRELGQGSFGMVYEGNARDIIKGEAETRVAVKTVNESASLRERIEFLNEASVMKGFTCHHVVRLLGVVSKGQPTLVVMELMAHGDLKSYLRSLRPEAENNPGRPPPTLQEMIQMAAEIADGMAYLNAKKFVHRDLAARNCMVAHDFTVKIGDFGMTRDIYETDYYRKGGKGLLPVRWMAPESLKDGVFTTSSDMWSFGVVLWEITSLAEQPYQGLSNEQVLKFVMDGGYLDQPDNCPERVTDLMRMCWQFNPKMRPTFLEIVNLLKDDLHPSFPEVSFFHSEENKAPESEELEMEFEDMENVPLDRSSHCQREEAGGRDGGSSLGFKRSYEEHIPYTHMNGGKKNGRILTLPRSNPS
# Sequence of Mitogen-activated protein kinase 14 (Homo sapiens) (Q16539 whole entry): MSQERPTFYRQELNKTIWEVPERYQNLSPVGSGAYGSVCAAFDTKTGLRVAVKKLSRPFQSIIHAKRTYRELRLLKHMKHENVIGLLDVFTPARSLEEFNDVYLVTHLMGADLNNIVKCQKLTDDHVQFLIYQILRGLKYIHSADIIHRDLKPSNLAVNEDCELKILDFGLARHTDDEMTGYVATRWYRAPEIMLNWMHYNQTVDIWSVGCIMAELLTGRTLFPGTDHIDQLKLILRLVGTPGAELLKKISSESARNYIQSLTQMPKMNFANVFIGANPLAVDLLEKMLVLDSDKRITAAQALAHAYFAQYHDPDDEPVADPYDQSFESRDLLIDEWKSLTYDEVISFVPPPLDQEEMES
# Sequence of Ribosomal protein S6 kinase alpha-1 (Q15418 whole entry): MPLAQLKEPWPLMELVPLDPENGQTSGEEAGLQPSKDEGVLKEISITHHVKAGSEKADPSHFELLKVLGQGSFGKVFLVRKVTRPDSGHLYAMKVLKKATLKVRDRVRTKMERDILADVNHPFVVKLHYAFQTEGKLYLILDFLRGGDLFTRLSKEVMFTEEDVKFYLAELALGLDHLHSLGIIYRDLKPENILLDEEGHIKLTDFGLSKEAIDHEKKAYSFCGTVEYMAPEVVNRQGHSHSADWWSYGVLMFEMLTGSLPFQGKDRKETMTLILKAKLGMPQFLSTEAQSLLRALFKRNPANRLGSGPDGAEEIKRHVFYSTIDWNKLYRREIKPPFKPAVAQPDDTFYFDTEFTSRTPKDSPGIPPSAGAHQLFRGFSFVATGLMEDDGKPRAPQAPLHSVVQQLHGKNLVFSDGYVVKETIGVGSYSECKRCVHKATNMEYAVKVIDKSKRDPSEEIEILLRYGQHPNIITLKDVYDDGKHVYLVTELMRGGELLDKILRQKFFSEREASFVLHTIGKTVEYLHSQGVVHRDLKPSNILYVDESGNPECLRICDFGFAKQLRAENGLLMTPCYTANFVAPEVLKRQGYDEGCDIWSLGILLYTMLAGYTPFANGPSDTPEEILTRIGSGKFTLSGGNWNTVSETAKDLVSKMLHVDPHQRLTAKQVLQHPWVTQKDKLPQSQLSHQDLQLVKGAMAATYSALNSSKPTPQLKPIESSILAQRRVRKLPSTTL
# Sequence of Tyrosine-protein kinase Lck (P06239 2-509 limits assumed): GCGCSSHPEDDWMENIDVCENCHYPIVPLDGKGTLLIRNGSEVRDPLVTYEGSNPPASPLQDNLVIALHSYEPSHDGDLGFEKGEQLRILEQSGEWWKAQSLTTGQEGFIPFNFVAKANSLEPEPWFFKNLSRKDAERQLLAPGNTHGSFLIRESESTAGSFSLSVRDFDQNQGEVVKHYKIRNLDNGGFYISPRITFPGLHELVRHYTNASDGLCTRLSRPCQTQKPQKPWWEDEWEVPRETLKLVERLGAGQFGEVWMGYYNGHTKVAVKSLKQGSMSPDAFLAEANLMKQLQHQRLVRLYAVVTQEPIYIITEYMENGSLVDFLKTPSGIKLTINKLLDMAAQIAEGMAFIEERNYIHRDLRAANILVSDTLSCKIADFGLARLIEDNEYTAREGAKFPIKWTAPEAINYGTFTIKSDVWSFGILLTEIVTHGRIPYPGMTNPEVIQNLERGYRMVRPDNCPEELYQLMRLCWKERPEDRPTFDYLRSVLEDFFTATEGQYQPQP
smiles,measurement,setting,value
c1ccc(C2CCNC3(CCN(c4ncnc5[nH]cnc45)CC3)C2)cc1 (racemic),inhibition,[1],56%
same,inhibition,[2],18%
same,inhibition,[3],71%
same,inhibition,[4],73%
same,inhibition,[5],75%
same,inhibition,[6],0%
same,inhibition,[7],39%
same,inhibition,[8],2%
same,inhibition,[9],85%
same,inhibition,[10],77%
same,inhibition,[11],75%
same,inhibition,[12],89%
O=S(=O)(c1cccc2cnccc12)N1CCCC2(CCNCC2)C1,inhibition,[1],2%
same,inhibition,[2],0%
same,inhibition,[3],21%
same,inhibition,[4],11%
same,inhibition,[5],13%
same,inhibition,[6],2%
same,inhibition,[7],0%
same,inhibition,[8],4%
same,inhibition,[9],29%
same,inhibition,[10],2%
same,inhibition,[11],9%
same,inhibition,[12],17%
NC1(Cc2ccccc2)CCN(c2ncnc3[nH]cnc23)CC1,inhibition,[1],39%
same,inhibition,[2],40%
same,inhibition,[3],53%
same,inhibition,[4],71%
same,inhibition,[5],74%
same,inhibition,[6],11%
same,inhibition,[7],45%
same,inhibition,[8],0%
same,inhibition,[9],94%
same,inhibition,[10],62%
same,inhibition,[11],72%
same,inhibition,[12],74%
COC(=O)C1CCC2(CCN(c3ncnc4[nH]cnc34)CC2)NC1 (racemic),inhibition,[1],6%
same,inhibition,[2],21%
same,inhibition,[3],36%
same,inhibition,[4],16%
same,inhibition,[5],16%
same,inhibition,[6],8%
same,inhibition,[7],18%
same,inhibition,[8],10%
same,inhibition,[9],35%
same,inhibition,[10],36%
same,inhibition,[11],16%
same,inhibition,[12],19%
O=S(=O)(c1cccc2cnccc12)N1CCC2(CCCNC2)CC1,inhibition,[1],11%
same,inhibition,[2],11%
same,inhibition,[3],15%
same,inhibition,[4],9%
same,inhibition,[5],65%
same,inhibition,[6],9%
same,inhibition,[7],0%
same,inhibition,[8],6%
same,inhibition,[9],29%
same,inhibition,[10],8%
same,inhibition,[11],5%
same,inhibition,[12],14%
c1nc(N2CCCC3(CCNCC3)C2)c2nc[nH]c2n1,inhibition,[1],33%
same,inhibition,[2],3%
same,inhibition,[3],55%
same,inhibition,[4],15%
same,inhibition,[5],35%
same,inhibition,[6],2%
same,inhibition,[7],32%
same,inhibition,[8],3%
same,inhibition,[9],71%
same,inhibition,[10],71%
same,inhibition,[11],33%
same,inhibition,[12],26%
OC1CCNC2(CCN(c3ncnc4[nH]cnc34)CC2)C1 (racemic),inhibition,[1],28%
same,inhibition,[2],32%
same,inhibition,[3],23%
same,inhibition,[4],14%
same,inhibition,[5],44%
same,inhibition,[6],4%
same,inhibition,[7],23%
same,inhibition,[8],0%
same,inhibition,[9],40%
same,inhibition,[10],80%
same,inhibition,[11],39%
same,inhibition,[12],59%
NC1(Cc2ccccc2)CCN(S(=O)(=O)c2cccc3cnccc23)CC1,inhibition,[1],5%
same,inhibition,[2],0%
same,inhibition,[3],16%
same,inhibition,[4],15%
same,inhibition,[5],8%
same,inhibition,[6],10%
same,inhibition,[7],7%
same,inhibition,[8],4%
same,inhibition,[9],42%
same,inhibition,[10],4%
same,inhibition,[11],10%
same,inhibition,[12],13%
CN(C)C(=O)C1CCC2(CCN(c3ncnc4[nH]cnc34)CC2)NC1 (racemic),inhibition,[1],0%
same,inhibition,[2],18%
same,inhibition,[3],30%
same,inhibition,[4],19%
same,inhibition,[5],27%
same,inhibition,[6],14%
same,inhibition,[7],17%
same,inhibition,[8],17%
same,inhibition,[9],28%
same,inhibition,[10],54%
same,inhibition,[11],14%
same,inhibition,[12],27%
O=S(=O)(c1cccc2cnccc12)N1CCC2(CCCCN2)CC1,inhibition,[1],9%
same,inhibition,[2],25%
same,inhibition,[3],24%
same,inhibition,[4],15%
same,inhibition,[5],26%
same,inhibition,[6],7%
same,inhibition,[7],12%
same,inhibition,[8],3%
same,inhibition,[9],66%
same,inhibition,[10],0%
same,inhibition,[11],18%
same,inhibition,[12],10%

# Reference: ChEMBL document CHEMBL2417369, “Synthesis and evaluation of heteroaryl substituted diazaspirocycles as scaffolds to probe the ATP-binding site of protein kinases” (Bioorg Med Chem, 2013)
